High-throughput results deposited in PubChem BioAssay by Sanford-Burnham Center for Chemical Genomics.
Shown are actives, neighbours in structure and some others; about 4.1% of the full set was active somewhere.
Apaf1 inhib: blocks human Apaf-1 apoptosome activity; O14727; reconstituted apoptosome caspase-3 activity, DEVD-Rh110 fluorescence; inhibition, % at 20 µM; hit rate 0.71% among 330,000; AID 489030; active = inhibition of at least 40% at 20 µM;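 note: plate controls were DMSO wells for no effect and DEVD-CHO caspase inhibitor wells for full effect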
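System: reconstituted apoptosome with Apaf-1, cytochrome c, caspase-9, procaspase-3, dATP; Signal: Rh110 fluorescence intensity; Schedule: 30 min compound preincubation, 50 min activation, room temperature; Reagent: cytochrome c trigger plus (Z-DEVD)2-Rh110 caspase-3 substrate.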
UBC13 inh: inhibitors of human UBC13 polyubiquitin chain formation; hit rate 0.47% among 330,000; TR-FRET; P61088; inhibition, % at 20 µM; AID 485273; in the data active = inhibition above about 45%, passing the limit was not always enough
Target sequence (P61088 whole entry, looked up): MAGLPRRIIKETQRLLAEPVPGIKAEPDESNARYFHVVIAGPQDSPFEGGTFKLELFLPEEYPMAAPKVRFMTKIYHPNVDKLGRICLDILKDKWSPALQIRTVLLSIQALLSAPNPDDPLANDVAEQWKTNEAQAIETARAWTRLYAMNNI
UPR CHOP act: apoptotic UPR (CHOP) activation | CHO-CHOP luciferase reporter, luminescence; percent of tunicamycin response over DMSO baseline | AID 449763 | activation, % at 10 µM | hit rate 0.34% among 330,000;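 active = at 10 µM dose, activation of 40% or more, normalized to positive control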;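 note: 100% = tunicamycin at 10 µg/mL and 0% = DMSO alone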
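System: CHO-CHOP luciferase reporter cell line | Buffer or medium: F12 medium containing 10% fetal bovine serum | Doses: One dose, 10 µM in 0.5% DMSO | Times: 6 h compound exposure at 37 °C after overnight seeding | Signal: Luciferase luminescence | Read-out: % activation vs tunicamycin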
XBP1 UPR activ: activators of adaptive arm of unfolded protein response (XBP1); CHO-XBP1 luciferase reporter, IRE1-XBP1 UPR activation, luminescence; percent of tunicamycin response, DMSO as zero; activation, % at 20 µM; hit rate 0.33% among 330,000;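 active = versus positive control, 20 µM dose yields 30% or more activation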;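 note: 100% = tunicamycin at 10 µg/mL and 0% = DMSO only wells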
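Material: IRE1-XBP1 luciferase reporter CHO line / Quantity: one thousand reporter cells per well / Buffer or medium: F12 with 10% serum / Compound: 20 µM single concentration, DMSO 1% / Times: 6 h treatment, 37 °C / Detection: Steady-Glo luciferase glow luminescence, 10 min after reagent addition / Benchmarks: tunicamycin high, DMSO low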
Mdm2-MdmX inh: disrupts the human Mdm2-MdmX interaction. O15151+Q00987. SaOS-2 split-luciferase Mdm2/MdmX complementation, luminescence. inhibition, % at 8 µM. hit rate 3% among 330,000. AID 485346;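 active = inhibition of at least 50% at 8 µM in the primary screen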
Mdm2-MdmX conf: human Mdm2/MdmX binding inhibition, confirmed | shares compounds with Mdm2-MdmX inh | AID 489028 | luminescent assay | hit rate 55% among 10,000 | inhibition, % at 8 µM; in the data active = inhibition above about 40%
FLuc counter: counter-screen for Mdm2/MdmX inhibitors: full-length luciferase; shares compounds with Mdm2-MdmX inh; AID 504607; inhibition, % at 8 µM; SaOS-2 full-length luciferase counterscreen, luminescence; hit rate 77% among 6,200;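 active = mean inhibition at 8 µM reaching about 37%, which flags the compound as non-specific, limit read from the data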;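 note: p53-null SaOS-2 cells with luciferase driven by a doxycycline-inducible promoter; compound on cells about two nights before reading with doxycycline added after day one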
Starred values were filed as active, the others as inactive; . = no result shown.

SMILES	Apaf1 inhib	UBC13 inh	UPR CHOP act	XBP1 UPR activ	Mdm2-MdmX inh	Mdm2-MdmX conf	others
COc1ccc(/C=N/N=C2/NC(=O)C(c3ccccc3)(c3ccccc3)S2)cc1	-2.7	-7.7	0.2	-1.7	61.4*	19.9
Cc1ccc(N2CC(C(=O)NCc3n[nH]c(=O)c4ccccc34)CC2=O)cc1 (stereo unspecified)	3.3	0.2	-0.7	-6.1	5.7	.
CCN1CCN(C(=O)c2ccc3c(Cl)c4c(nc3c2)CCCC4)CC1	9.7	-4.6	-1.0	0.8	25.0	.
COc1ccc(C(=O)C(c2ccccc2)N2CCOCC2)cc1 (stereo unspecified)	-0.8	-4.4	-2.8	4.4	13.0	.
COc1ccc(Oc2c(Cl)cnn(-c3ccc(Cl)c(Cl)c3)c2=O)cc1	20.9	-3.3	4.7	-2.3	85.4*	-5.8
Cc1cc(C)cc(NC(=S)NCc2ccc3[nH]c4c(c3c2)CCCC4)c1	14.2	-0.3	-1.5	-1.6	83.4*	21.0
COc1ccccc1CC(Cc1nc2ccccc2[nH]1)c1nc2ccccc2[nH]1 (stereo unspecified)	7.7	-8.7	2.0	-2.1	13.0	.
O=C1CC(SC(=Nc2ccccc2)Nc2ccccc2)C(=O)N1c1cccc2ccccc12 (stereo unspecified)	1.3	4.7	0.5	4.0	16.6	.
COc1ccc(CNC(=S)Nc2cccc(C)c2C)cc1	15.2	0.8	0.7	-1.0	-26.7	.
CC(C)Cn1c(=O)c2ccccc2n2c(CCC(=O)NCC3CCCO3)nnc12 (stereo unspecified)	2.8	-2.2	0.1	0.7	-1.1	.
CCn1c2ccccc2c2cc(NC(=O)CSc3nnc(-c4ccc(OC)c(OC)c4)n3N)ccc21	-6.6	5.3	2.3	2.0	-31.2	.
Cc1sc2nc(C3CC3)nc(SCC(=O)N3c4ccccc4CC3C)c2c1C (stereo unspecified)	3.0	2.0	0.7	2.1	85.5*	89.6*	FLuc counter=52.9*
Cc1ccc(-c2csc(NS(=O)(=O)c3cccc(F)c3)n2)o1	2.1	-25.3	-1.3	-2.8	12.8	.
CCOC(=O)[C@H]1[C@H]2COc3ccc(C)cc3[C@@H]2N2C(=O)c3ccc(C)cc3NC(=O)[C@@]12C	1.5	-1.4	1.7	-1.6	15.3	.
CCn1c(CNc2ccc(C)cc2)nnc1SCC(N)=O	7.8	-9.9	-1.2	2.2	12.0	.
Cc1[nH]c2ccc(C(=O)N3CCN(c4ccccn4)CC3)cc2c1C	4.7	10.3	0.5	-2.5	-7.4	.
CS(=O)(=O)c1ccc(C(=O)OCc2nnc(-c3ccc(Cl)cc3)o2)cc1[N+](=O)[O-]	6.0	13.7	2.4	2.6	96.2*	59.6*	FLuc counter=15.1
COc1ccc(C2=Nn3c(nnc3-c3ccncc3)SC2)cc1	12.0	-4.3	-2.3	6.5	51.8*	54.9*	FLuc counter=22.4
Cc1ccc2nc(SC(C)C(=O)N3CCOCC3)[nH]c2c1 (stereo unspecified)	-5.3	-10.1	3.6	-4.0	-13.7	.
CCOC(=O)CNC(=O)CSc1nccn1Cc1ccco1	-11.5	-10.5	-1.8	0.3	18.2	.
O=C(CN(c1cccc([N+](=O)[O-])c1)S(=O)(=O)c1ccccc1)NCc1cccnc1	-14.5	-1.8	0.8	-2.1	-2.8	.
COc1ccc(S(=O)(=O)Nc2ccccc2C(=O)N2CCOCC2)cc1Cl	-8.9	5.3	-0.4	0.5	24.3	.
Cc1c(CN(C)C)c2c(n1Cc1ccccc1)C(=O)c1ccc(Br)cc1-2	13.2	-73.1	1.6	2.7	77.1*	60.7*	FLuc counter=29.6
Cn1c(=O)c2sccc2n(Cc2cccc(Br)c2)c1=O	-0.4	8.4	1.8	-6.2	5.0	.
CSc1ccccc1NC(=O)CSCc1ccc(C)cc1	25.0	2.5	0.5	-1.7	40.9	.
SMILES	Apaf1 inhib	UBC13 inh	UPR CHOP act	XBP1 UPR activ	Mdm2-MdmX inh	Mdm2-MdmX conf	others
CCOC(=O)N1CCN(S(=O)(=O)c2ccc(NC(C)=O)cc2)CC1	-0.5	-12.8	0.7	-2.6	35.7	.
Cc1ccc(Cn2c(SCC(C)C)nc3c2c(=O)[nH]c(=O)n3C)cc1	15.7	-14.7	-1.3	5.8	60.0*	28.9
C[C@@]12C(=O)OC(=O)[C@]1(C)C1CCC2O1	-1.3	-2.4	101.1*	-0.6	98.5*	93.2*	FLuc counter=51.8*
CN(Cc1ccc(Cl)s1)C(=O)CCl	-17.8	10.3	17.1	-4.6	53.7*	41.1*	FLuc counter=52.4*
CC1Nc2ncnc(N3CCc4ccccc4C3)c2N(Cc2ccc(Br)cc2)C1=O (stereo unspecified)	20.6	-24.7	1.8	3.4	53.5*	40.0	FLuc counter=58.5*
Cc1ccc2sc(N3CCN(CCNC(=O)c4ccco4)CC3)nc2c1C	27.5	3.1	-1.4	-2.4	9.0	.
CCC(C)Sc1ccc(-c2nc3ccc(C)cn3c2NCc2ccccc2)cc1OC (stereo unspecified)	29.8	6.9	13.6	-5.7	97.4*	57.0*	FLuc counter=39.2*
CCOc1ccc(C(Nc2cccnc2)c2cc(Cl)c3cccnc3c2O)cc1 (stereo unspecified)	31.8	-32.6	1.6	5.6	64.5*	64.5*	FLuc counter=43.0*
Nc1ncnc2c1ncn2Cc1ccccc1	-1.2	15.4	-0.3	-0.4	-6.1	.
Cc1cccc(NC(=O)C(C)Sc2nc3ccccc3c(=O)n2CCCN2CCOCC2)c1 (stereo unspecified)	12.3	-4.8	-0.3	-3.5	88.6*	70.5*	FLuc counter=51.4*
CC1CCCN(c2ccc(C(=O)NCc3ccccc3)cn2)C1 (stereo unspecified)	4.2	6.6	5.7	19.4	-78.8	.
Cc1onc(-c2ccccc2Cl)c1C(=O)N1CCC(C)CC1	-8.4	4.9	1.3	4.2	-9.9	.
C=C(CC1([C@@H](NP(=O)(c2ccccc2)c2ccccc2)[C@H]2C[C@@H]2CCCC)CC1)c1ccccc1	15.5	-10.0	2.1	6.6	59.1*	23.0
COc1cccc(N2CCN(c3ncnc4c3[nH]c3ccccc34)CC2C)c1 (stereo unspecified)	13.2	14.3	-5.6	-10.9	100.2*	97.6*	FLuc counter=3.3
CC(C)NC(=O)c1ccccc1NC(=O)/C=C/c1cccc([N+](=O)[O-])c1	8.4	-10.2	-0.1	26.4	75.3*	11.2
O=C(Nc1ccc(F)cc1)C1CCCN(C2=NS(=O)(=O)c3ccccc32)C1 (stereo unspecified)	-10.5	10.1	1.9	-1.5	-4.4	.
Cc1ccc(-c2nn(C)c(=O)c3ccccc23)cc1S(=O)(=O)N1CCCC1	10.3	-0.2	-0.9	1.6	38.1	.
COc1ccc2c(CC(=O)OCC(=O)NC(=O)c3cccn3C)coc2c1	-10.4	5.0	-3.0	-0.4	7.6	.
O=C(N/N=C/c1ccccc1O)c1cccc(C(F)(F)F)c1	-4.4	-6.8	-2.3	2.2	69.0*	73.0*	FLuc counter=35.8
